Test results published in ChEMBL document CHEMBL1687781, “Comparative biochemical and computational study of the role of naturally occurring mutations at Ambler positions 104 and 170 in GES β-lactamases” (Antimicrob Agents Chemother, 2010).
Values after ≈ are worked out from the molar mass of the structure shown.

System: not listed separately
Assay: Activity of Beta-lactamase GES-1 E104, G170 mutant
In short: (§1)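 Purified GES enzymes, released by mild sonication in 20 mM Tris pH 8.0, then Q-Sepharose and S-Sepharose chromatography, >95% pure by SDS-PAGE, in 50 mM KPi pH 7.6. Protein measured by Bradford. β-Lactam substrates hydrolysed at various concentrations, 25°C, in 50 mM NaCl, 50 mM MOPS pH 7.0.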

Q: Which results are given for `C[C@@H](O)[C@H]1C(=O)N2C(C(=O)O)=C(SCCNC=N)C[C@H]12` [IMIPENEM ANHYDROUS]?
A: Km: 1.2 µM; kcat: 0.006 s⁻¹

System: not listed separately
Assay: Activity of Beta-lactamase GES-7 K104, G170 mutant
In short: as §1

Q: With `C[C@H]1[C@H](NC(=O)/C(=N\OC(C)(C)C(=O)O)c2csc(N)n2)C(=O)N1S(=O)(=O)O` [AZTREONAM] as the molecule, how does the Km read?
A: 241 µM

Q: What about the kcat of the same molecule?
A: 45.5 s⁻¹

System: not listed separately
Assay: Activity of Beta-lactamase GES-2 E104, N170 mutant
In short: as §1

Q: With `C[C@@H](O)[C@H]1C(=O)N2C(C(=O)O)=C(SCCNC=N)C[C@H]12` [IMIPENEM ANHYDROUS] as the molecule, how does the Km read?
A: 0.87 µM

Q: What about the kcat of the same molecule?
A: 0.016 s⁻¹

System: not listed separately
Assay: Activity of Beta-lactamase GES-5 E104, S170 mutant
In short: as §1

Q: For `CO[C@@]1(NC(=O)Cc2cccs2)C(=O)N2C(C(=O)O)=C(COC(N)=O)CS[C@@H]21` [CEFOXITIN], which Km is on record?
A: 221 µM

Q: What about the kcat of the same molecule?
A: 7.5 s⁻¹

Q: What does the source list for `C[C@@H](O)[C@H]1C(=O)N2C(C(=O)O)=C(SCCNC=N)C[C@H]12` [IMIPENEM ANHYDROUS]?
A: Km: 1.27 µM; kcat: 0.332 s⁻¹

System: not listed separately
Assay: Activity of Beta-lactamase GES-6 K104, S170 mutant
In short: as §1

Q: For `CO[C@@]1(NC(=O)Cc2cccs2)C(=O)N2C(C(=O)O)=C(COC(N)=O)CS[C@@H]21` [CEFOXITIN], which Km is on record?
A: 82.3 µM

Q: And the kcat?
A: 12.1 s⁻¹

Q: Which Km does the source give for `C[C@@H](O)[C@H]1C(=O)N2C(C(=O)O)=C(SCCNC=N)C[C@H]12` [IMIPENEM ANHYDROUS] here?
A: 3.92 µM

Q: What about the kcat of the same molecule?
A: 0.166 s⁻¹

System: not listed separately
Assay: Activity of Beta-lactamase GES-13 K104, N170 mutant
In short: as §1

Q: For `C[C@@H](O)[C@H]1C(=O)N2C(C(=O)O)=C(SCCNC=N)C[C@H]12` [IMIPENEM ANHYDROUS], which Km is on record?
A: 3.1 µM

Q: What about the kcat of the same molecule?
A: 0.009 s⁻¹

Q: With `C[C@H]1[C@H](NC(=O)/C(=N\OC(C)(C)C(=O)O)c2csc(N)n2)C(=O)N1S(=O)(=O)O` [AZTREONAM] as the molecule, how does the Km read?
A: 405 µM

Q: What about the kcat of the same molecule?
A: 35.6 s⁻¹

System: not listed separately
Assay: Ratio of Kcat to Km for Beta-lactamase GES-1 E104, G170 mutant
In short: as §1

Q: For `C[C@@H](O)[C@H]1C(=O)N2C(C(=O)O)=C(SCCNC=N)C[C@H]12` [IMIPENEM ANHYDROUS], which kcat/Km is on record?
A: 5000 M⁻¹ s⁻¹

System: not listed separately
Assay: Ratio of Kcat to Km for Beta-lactamase GES-7 K104, G170 mutant
In short: as §1

Q: Which kcat/Km does the source give for `C[C@H]1[C@H](NC(=O)/C(=N\OC(C)(C)C(=O)O)c2csc(N)n2)C(=O)N1S(=O)(=O)O` [AZTREONAM] here?
A: 190000 M⁻¹ s⁻¹

System: not listed separately
Assay: Ratio of Kcat to Km for Beta-lactamase GES-2 E104, N170 mutant
In short: as §1

Q: Which kcat/Km does the source give for `C[C@@H](O)[C@H]1C(=O)N2C(C(=O)O)=C(SCCNC=N)C[C@H]12` [IMIPENEM ANHYDROUS] here?
A: 20000 M⁻¹ s⁻¹

System: not listed separately
Assay: Ratio of Kcat to Km for Beta-lactamase GES-5 E104, S170 mutant
In short: as §1

Q: With `CO[C@@]1(NC(=O)Cc2cccs2)C(=O)N2C(C(=O)O)=C(COC(N)=O)CS[C@@H]21` [CEFOXITIN] as the molecule, how does the kcat/Km read?
A: 30000 M⁻¹ s⁻¹

Q: For `C[C@@H](O)[C@H]1C(=O)N2C(C(=O)O)=C(SCCNC=N)C[C@H]12` [IMIPENEM ANHYDROUS], which kcat/Km is on record?
A: 260000 M⁻¹ s⁻¹

System: not listed separately
Assay: Ratio of Kcat to Km for Beta-lactamase GES-6 K104, S170 mutant
In short: as §1

Q: For `CO[C@@]1(NC(=O)Cc2cccs2)C(=O)N2C(C(=O)O)=C(COC(N)=O)CS[C@@H]21` [CEFOXITIN], which kcat/Km is on record?
A: 150000 M⁻¹ s⁻¹

Q: For `C[C@@H](O)[C@H]1C(=O)N2C(C(=O)O)=C(SCCNC=N)C[C@H]12` [IMIPENEM ANHYDROUS], which kcat/Km is on record?
A: 42000 M⁻¹ s⁻¹

System: not listed separately
Assay: Ratio of Kcat to Km for Beta-lactamase GES-13 K104, N170 mutant
In short: as §1

Q: With `C[C@@H](O)[C@H]1C(=O)N2C(C(=O)O)=C(SCCNC=N)C[C@H]12` [IMIPENEM ANHYDROUS] as the molecule, how does the kcat/Km read?
A: 3000 M⁻¹ s⁻¹

Q: For `C[C@H]1[C@H](NC(=O)/C(=N\OC(C)(C)C(=O)O)c2csc(N)n2)C(=O)N1S(=O)(=O)O` [AZTREONAM], which kcat/Km is on record?
A: 90000 M⁻¹ s⁻¹

System: Escherichia coli
Assay: Antimicrobial activity against Escherichia coli DH5[alpha] transformed with pAC-ges1 plasmid encoding Beta-lactamase GES-1 E104, G170 mutant by Etest method
Assay type: functional

Q: With `CO[C@@]1(NC(=O)Cc2cccs2)C(=O)N2C(C(=O)O)=C(COC(N)=O)CS[C@@H]21` [CEFOXITIN] as the molecule, how does the MIC read?
A: 3 mg/L (≈ 7.02 µM)

Q: Which MIC does the source give for `C[C@@H](O)[C@H]1C(=O)N2C(C(=O)O)=C(SCCNC=N)C[C@H]12` [IMIPENEM ANHYDROUS] here?
A: 0.25 mg/L (≈ 0.835 µM)

Q: For `C[C@H]1[C@H](NC(=O)/C(=N\OC(C)(C)C(=O)O)c2csc(N)n2)C(=O)N1S(=O)(=O)O` [AZTREONAM], which MIC is on record?
A: 0.094 mg/L (≈ 0.216 µM)

System: Escherichia coli
Assay: Antimicrobial activity against Escherichia coli DH5[alpha] transformed with pAC-ges1 plasmid encoding Beta-lactamase GES-7 K104, G170 mutant by Etest method
Assay type: functional

Q: Which MIC does the source give for `CO[C@@]1(NC(=O)Cc2cccs2)C(=O)N2C(C(=O)O)=C(COC(N)=O)CS[C@@H]21` [CEFOXITIN] here?
A: 3 mg/L (≈ 7.02 µM)

Q: Which MIC does the source give for `C[C@@H](O)[C@H]1C(=O)N2C(C(=O)O)=C(SCCNC=N)C[C@H]12` [IMIPENEM ANHYDROUS] here?
A: 0.125 mg/L (≈ 0.418 µM)

Q: For `C[C@H]1[C@H](NC(=O)/C(=N\OC(C)(C)C(=O)O)c2csc(N)n2)C(=O)N1S(=O)(=O)O` [AZTREONAM], which MIC is on record?
A: 2 mg/L (≈ 4.59 µM)

System: Escherichia coli
Assay: Antimicrobial activity against Escherichia coli DH5[alpha] transformed with pAC-ges1 plasmid encoding Beta-lactamase GES-2 E104, N170 mutant by Etest method
Assay type: functional

Q: With `CO[C@@]1(NC(=O)Cc2cccs2)C(=O)N2C(C(=O)O)=C(COC(N)=O)CS[C@@H]21` [CEFOXITIN] as the molecule, how does the MIC read?
A: 3 mg/L (≈ 7.02 µM)

Q: For `C[C@@H](O)[C@H]1C(=O)N2C(C(=O)O)=C(SCCNC=N)C[C@H]12` [IMIPENEM ANHYDROUS], which MIC is on record?
A: 0.5 mg/L (≈ 1.67 µM)

Q: With `C[C@H]1[C@H](NC(=O)/C(=N\OC(C)(C)C(=O)O)c2csc(N)n2)C(=O)N1S(=O)(=O)O` [AZTREONAM] as the molecule, how does the MIC read?
A: 0.032 mg/L (≈ 0.0735 µM)

System: Escherichia coli
Assay: Antimicrobial activity against Escherichia coli DH5[alpha] transformed with pAC-ges1 plasmid encoding Beta-lactamase GES-6 K104, S170 mutant by Etest method
Assay type: functional

Q: Which MIC does the source give for `CO[C@@]1(NC(=O)Cc2cccs2)C(=O)N2C(C(=O)O)=C(COC(N)=O)CS[C@@H]21` [CEFOXITIN] here?
A: 48 mg/L (≈ 112 µM)

Q: For `C[C@@H](O)[C@H]1C(=O)N2C(C(=O)O)=C(SCCNC=N)C[C@H]12` [IMIPENEM ANHYDROUS], which MIC is on record?
A: 0.5 mg/L (≈ 1.67 µM)

Q: With `C[C@H]1[C@H](NC(=O)/C(=N\OC(C)(C)C(=O)O)c2csc(N)n2)C(=O)N1S(=O)(=O)O` [AZTREONAM] as the molecule, how does the MIC read?
A: 0.094 mg/L (≈ 0.216 µM)

System: Escherichia coli
Assay: Antimicrobial activity against Escherichia coli DH5[alpha] transformed with pAC-ges1 plasmid encoding Beta-lactamase GES-13 K104, N170 mutant by Etest method
Assay type: functional

Q: With `CO[C@@]1(NC(=O)Cc2cccs2)C(=O)N2C(C(=O)O)=C(COC(N)=O)CS[C@@H]21` [CEFOXITIN] as the molecule, how does the MIC read?
A: 3 mg/L (≈ 7.02 µM)

Q: For `C[C@@H](O)[C@H]1C(=O)N2C(C(=O)O)=C(SCCNC=N)C[C@H]12` [IMIPENEM ANHYDROUS], which MIC is on record?
A: 0.25 mg/L (≈ 0.835 µM)

Q: With `C[C@H]1[C@H](NC(=O)/C(=N\OC(C)(C)C(=O)O)c2csc(N)n2)C(=O)N1S(=O)(=O)O` [AZTREONAM] as the molecule, how does the MIC read?
A: 2 mg/L (≈ 4.59 µM)

System: Escherichia coli
Assay: Antimicrobial activity against Escherichia coli DH5[alpha] by Etest method
Assay type: functional

Q: With `CO[C@@]1(NC(=O)Cc2cccs2)C(=O)N2C(C(=O)O)=C(COC(N)=O)CS[C@@H]21` [CEFOXITIN] as the molecule, how does the MIC read?
A: 2 mg/L (≈ 4.68 µM)

Q: For `C[C@@H](O)[C@H]1C(=O)N2C(C(=O)O)=C(SCCNC=N)C[C@H]12` [IMIPENEM ANHYDROUS], which MIC is on record?
A: 0.064 mg/L (≈ 0.214 µM)

System: Escherichia coli
Assay: Antimicrobial activity against Escherichia coli DH5[alpha] transformed with pAC-ges1 plasmid encoding Beta-lactamase GES-5 E104, S170 mutant by Etest method
Assay type: functional

Q: Which MIC does the source give for `CO[C@@]1(NC(=O)Cc2cccs2)C(=O)N2C(C(=O)O)=C(COC(N)=O)CS[C@@H]21` [CEFOXITIN] here?
A: 16 mg/L (≈ 37.4 µM)

Q: With `C[C@@H](O)[C@H]1C(=O)N2C(C(=O)O)=C(SCCNC=N)C[C@H]12` [IMIPENEM ANHYDROUS] as the molecule, how does the MIC read?
A: 1.5 mg/L (≈ 5.01 µM)

Q: For `C[C@H]1[C@H](NC(=O)/C(=N\OC(C)(C)C(=O)O)c2csc(N)n2)C(=O)N1S(=O)(=O)O` [AZTREONAM], which MIC is on record?
A: 0.032 mg/L (≈ 0.0735 µM)
